# Laboratory results as given in BindingDB's records for doi:10.1016/j.bmcl.2009.05.073 (Cytrx, 2009).
# Target: not listed separately
# Assay: Amplification of HSF1 transcriptional activity in human heat shock-induced HeLa cells assessed as granule formation treated 1 hr before heat shock challenge measured after 2 hrs without recovery time by immunocytochemical staining
row,Compound,EC50 [µM]
1,"CCCCn1nc(-c2ncc[nH]2)nc2c(=O)n(C)c(=O)nc1-2 [1-butyl-3-(1H-imidazol-2-yl)-6-methylpyrimido[5,4-e][1,2,4]triazine-5,7(1H,6H)-dione]",7.7
2,"CCCCn1nc(-c2ccc(C)o2)[n+]([O-])c2c(=O)n(C)c(=O)nc1-2 [1-butyl-6-methyl-3-(5-methylfuran-2-yl)-5,7-dioxo-1,5,6,7-tetrahydropyrimido[5,4-e][1,2,4]triazine 4-oxide]",10
3,"CCCCn1nc(-c2ccc(C)o2)nc2c(=O)n(C)c(=O)nc1-2 [1-butyl-6-methyl-3-(5-methylfuran-2-yl)pyrimido[5,4-e][1,2,4]triazine-5,7(1H,6H)-dione]",9.9
4,"CCCCn1nc(-c2ccc(C)s2)[n+]([O-])c2c(=O)n(C)c(=O)nc1-2 [1-butyl-6-methyl-3-(5-methylthiophen-2-yl)-5,7-dioxo-1,5,6,7-tetrahydropyrimido[5,4-e][1,2,4]triazine 4-oxide]",8.6
5,"CCCCn1nc(-c2ccc(C)s2)nc2c(=O)n(C)c(=O)nc1-2 [1-butyl-6-methyl-3-(5-methylthiophen-2-yl)pyrimido[5,4-e][1,2,4]triazine-5,7(1H,6H)-dione]",16.8
6,"CCCCn1nc(-c2ccc3ccccc3n2)nc2c(=O)n(C)c(=O)nc1-2 [1-butyl-6-methyl-3-(quinolin-2-yl)pyrimido[5,4-e][1,2,4]triazine-5,7(1H,6H)-dione]",2.5
7,"CCCCn1nc(-c2nccs2)nc2c(=O)n(C)c(=O)nc1-2 [1-butyl-6-methyl-3-(thiazol-2-yl)pyrimido[5,4-e][1,2,4]triazine-5,7(1H,6H)-dione]",2.1
8,"CCCCn1nc(-c2ccccc2)nc2c(=O)n(C)c(=O)nc1-2 [1-butyl-6-methyl-3-phenylpyrimido[5,4-e][1,2,4]triazine-5,7(1H,6H)-dione]",14.8
9,"CCn1nc(-c2ncc[nH]2)nc2c(=O)n(C)c(=O)nc1-2 [1-ethyl-3-(1H-imidazol-2-yl)-6-methylpyrimido[5,4-e][1,2,4]triazine-5,7(1H,6H)-dione]",39.8
10,"CCn1nc(-c2ccco2)nc2c(=O)n(C)c(=O)nc1-2 [1-ethyl-3-(furan-2-yl)-6-methylpyrimido[5,4-e][1,2,4]triazine-5,7(1H,6H)-dione]",10.1
11,"CCn1nc(-c2ccc[nH]2)nc2c(=O)n(C)c(=O)nc1-2 [1-ethyl-6-methyl-3-(1H-pyrrol-2-yl)pyrimido[5,4-e][1,2,4]triazine-5,7(1H,6H)-dione]",35
12,"CCn1nc(-c2ccc(C)o2)[n+]([O-])c2c(=O)n(C)c(=O)nc1-2 [1-ethyl-6-methyl-3-(5-methylfuran-2-yl)-5,7-dioxo-1,5,6,7-tetrahydropyrimido[5,4-e][1,2,4]triazine 4-oxide]",20.6
13,"CCn1nc(-c2ccc(C)o2)nc2c(=O)n(C)c(=O)nc1-2 [1-ethyl-6-methyl-3-(5-methylfuran-2-yl)pyrimido[5,4-e][1,2,4]triazine-5,7(1H,6H)-dione]",46.3
14,"CCn1nc(-c2ccc(C)s2)[n+]([O-])c2c(=O)n(C)c(=O)nc1-2 [1-ethyl-6-methyl-3-(5-methylthiophen-2-yl)-5,7-dioxo-1,5,6,7-tetrahydropyrimido[5,4-e][1,2,4]triazine 4-oxide]",11.6
15,"CCn1nc(-c2ccc(C)s2)nc2c(=O)n(C)c(=O)nc1-2 [1-ethyl-6-methyl-3-(5-methylthiophen-2-yl)pyrimido[5,4-e][1,2,4]triazine-5,7(1H,6H)-dione]",17.3
16,"CCn1nc(-c2cccs2)nc2c(=O)n(C)c(=O)nc1-2 [1-ethyl-6-methyl-3-thiophen-2-yl-pyrimido[5,4-e][1,2,4]triazine-5,7-dione]",5.1
17,"CCn1nc(-c2ccc[nH]2)[n+]([O-])c2c(=O)n(C)c(=O)nc1-2 [1-ethyl-6-methyl-5,7-dioxo-3-(1H-pyrrol-2-yl)-1,5,6,7-tetrahydropyrimido[5,4-e][1,2,4]triazine 4-oxide]",24.7
18,"CCCCn1nc(-c2nc3ccccc3[nH]2)nc2c(=O)n(C)c(=O)nc1-2 [3-(1H-benzo[d]imidazol-2-yl)-1-butyl-6-methylpyrimido[5,4-e][1,2,4]triazine-5,7(1H,6H)-dione]",40.8
19,"Cn1c(=O)nc2n(Cc3ccc(F)cc3)nc(-c3nc4ccccc4s3)nc-2c1=O [3-(benzo[d]thiazol-2-yl)-1-(4-fluorobenzyl)-6-methylpyrimido[5,4-e][1,2,4]triazine-5,7(1H,6H)-dione]",14
20,"Cn1c(=O)nc2n(Cc3ccccc3)nc(-c3nc4ccccc4s3)nc-2c1=O [3-(benzo[d]thiazol-2-yl)-1-benzyl-6-methylpyrimido[5,4-e][1,2,4]triazine-5,7(1H,6H)-dione]",4.1
21,"CC(C)Cn1nc(-c2nc3ccccc3s2)nc2c(=O)n(C)c(=O)nc1-2 [3-(benzo[d]thiazol-2-yl)-1-isobutyl-6-methylpyrimido[5,4-e][1,2,4]triazine-5,7(1H,6H)-dione]",1.3
22,"CC(C)CCn1nc(-c2nc3ccccc3s2)nc2c(=O)n(C)c(=O)nc1-2 [3-(benzo[d]thiazol-2-yl)-1-isopentyl-6-methylpyrimido[5,4-e][1,2,4]triazine-5,7(1H,6H)-dione]",2.5

# Target: T1, Heat shock factor protein 1 (Homo sapiens, UniProt Q00613)
# T1 sequence (Q00613 whole entry): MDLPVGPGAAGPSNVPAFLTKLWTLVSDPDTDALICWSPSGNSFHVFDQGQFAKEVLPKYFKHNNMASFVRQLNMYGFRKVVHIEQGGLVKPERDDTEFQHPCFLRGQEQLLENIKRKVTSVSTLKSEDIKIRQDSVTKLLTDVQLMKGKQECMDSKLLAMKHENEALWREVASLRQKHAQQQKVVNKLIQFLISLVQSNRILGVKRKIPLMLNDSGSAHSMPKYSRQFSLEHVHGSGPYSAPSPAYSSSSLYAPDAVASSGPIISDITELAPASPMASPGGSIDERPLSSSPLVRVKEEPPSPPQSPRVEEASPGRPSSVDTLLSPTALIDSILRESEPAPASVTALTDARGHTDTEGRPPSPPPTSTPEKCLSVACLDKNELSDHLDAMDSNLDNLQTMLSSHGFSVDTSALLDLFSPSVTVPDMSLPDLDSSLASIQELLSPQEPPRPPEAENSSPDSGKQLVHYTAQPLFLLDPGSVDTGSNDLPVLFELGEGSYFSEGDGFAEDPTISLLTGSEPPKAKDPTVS
# Assay: Amplification of HSF1 transcriptional activity in human HeLa cells assessed as granule formation pretreated for 3 hrs by immunocytochemical staining
# How it was run: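 HeLa cells pretreated with compound 1 h, then mild heat shock 41 °C for 2 h, no recovery; control arm pretreated 3 h at 37 °C without heat shock. Compound diluted 200-fold, 0.3 to 80 µM range.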
row,Compound,EC50 [nM]
1,C=c1c(O)c(O)cc2c1=CC=C1[C@@]2(C)CC[C@@]2(C)[C@@H]3C[C@](C)(C(=O)O)CC[C@]3(C)CC[C@]12C,2600

# Target: T1, Heat shock factor protein 1
# Assay: Amplification of HSF1 transcriptional activity in human heat shock-induced HeLa cells assessed as granule formation treated 1 hr before heat shock challenge measured after 2 hrs without recovery time by immunocytochemical staining
# How it was run: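 HeLa cells given compound 1 h before mild heat shock at 41 °C for 2 h, no recovery; compound diluted 200-fold, 0.3 to 80 µM. Unstressed control plates kept at 37 °C for 3 h. HSF1 immunocytochemical staining, imaged at 10×.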
row,Compound,EC50 [nM]
1,C=c1c(O)c(O)cc2c1=CC=C1[C@@]2(C)CC[C@@]2(C)[C@@H]3C[C@](C)(C(=O)O)CC[C@]3(C)CC[C@]12C,1100
